Screens as filed in PubChem.
Diaph inh CS – inhibits diaphorase or chemically oxidizes, flagging diaphorase assay artifacts. diaphorase resazurin-to-resorufin fluorescence, NADH, 16 min; bacterial (C. kluyveri) enzyme, not human. inhibition, % at 20 µM. 190,000 tested, 0.69% active. AID 1217;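 active = primary screen inhibition at 20 µM above a set limit, cut at about 50% in these data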;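 also: plate controls were DMSO with full reaction for no effect and wells lacking NADH for full effect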
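System: Diaphorase enzyme from Clostridium kluyveri | Amount: Enzyme working solution with 0.14 U/mL diaphorase | Benchmarks: No-NADH positive control and DMSO neutral control | Signal: Fluorescence of resorufin formed from resazurin, Ex 544/Em 590 nm | Schedule: 16-min room-temperature incubation before reading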
G6PDH counter – inhibits Leuconostoc G6PDH, flagging false hits in G6PDH-based assays. Purified L. mesenteroides G6PDH, diaphorase/resazurin coupled fluorescence, 45 min. inhibition, % at 5 µM. 200,000 tested, 0.12% active
L major viab – inhibitors of Leishmania major promastigote growth; 200,000 tested, 9% active; inhibition, % at 10 µM; AID 1063; Leishmania major promastigotes, resazurin fluorescence viability;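 also: promastigotes grown with compound for 44 hours at 28 °C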
WT yeast gro inh – growth inhibition of WT yeast, mitochondrial fusion screen; mitochondrial fusion phenotypic screen, WT strain; inhibition, % at 10 µM; 190,000 tested, 2.1% active; AID 1362; in the data active = inhibition above about 58%; tested in S. cerevisiae
Diaphorase act – activates diaphorase or chemically reduces, flagging diaphorase assay artifacts | Diaphorase/resazurin coupled assay, resorufin fluorescence, 16 min; hits give high values; 1 = vehicle wells, 0 = NADH-free wells | activation factor at 20 µM | 190,000 tested, 0.005% active | AID 1229;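 active = diaphorase activity raised at least twofold by the compound at 20 µM; inactive = activation factor below 2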
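test system = bacterial diaphorase enzyme (C. kluyveri) | quantity = enzyme 0.07 U/mL final | reagent = NADH substrate 0.114 mM plus resazurin dye 0.1 mM, final | incubation = 16 min enzyme reaction, ambient temperature | buffer or medium = HEPES pH 7.4 buffer with MgCl2 and Tween 20 | signal = fluorescence of resorufin, 544 nm excitation, 590 nm emission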
Numbers without * were called inactive. This is a sample that favours compounds with a hit; in the whole collection about 11% have one here. Rule as the data show it, unless noted: active = inhibition above about 50%; inactive = the rest.

Results for O=c1cc(-c2ccccc2)[nH]n1-c1ccc([N+](=O)[O-])cc1 ?
Diaph inh CS: 8; G6PDH counter: 2; L major viab: 0; Diaphorase act: 0.9

Results for Cc1nonc1C(=O)N/N=C/c1ccccc1 ?
Diaph inh CS: 6; G6PDH counter: 4; L major viab: 6; WT yeast gro inh: 2; Diaphorase act: 0.9

What do the screens show for `O=C(c1ccc(S(=O)(=O)NCc2ccco2)cc1)N1CCN(Cc2ccc3c(c2)OCO3)CC1`?
Diaph inh CS: 0; G6PDH counter: 2; L major viab: 88*; WT yeast gro inh: -7; Diaphorase act: 1

How did COc1ccc(CC2(CO)CCN(Cc3c(C)nn(C(C)C)c3C)CC2)cc1 do in these assays?
Diaph inh CS: 16; G6PDH counter: 12; L major viab: -3; WT yeast gro inh: -19; Diaphorase act: 0.8

What do the screens show for `O=C1ON=C(c2ccc(Cl)cc2)/C1=C/c1ccc(O)cc1`?
Diaph inh CS: 10; G6PDH counter: 5; L major viab: 65*; WT yeast gro inh: -4; Diaphorase act: 0.9

How did N#CC1=C(SCc2ccccc2)NC(=O)CC1c1cccc(O)c1 (configuration not stated) do in these assays?
Diaph inh CS: 7; G6PDH counter: 4; L major viab: 62*; WT yeast gro inh: 11; Diaphorase act: 0.9

How did Cc1ccc(-c2csc(NC(=O)CCNC(=O)c3ccccc3Cl)n2)cc1 do in these assays?
Diaph inh CS: 22; G6PDH counter: -4; L major viab: 84*; WT yeast gro inh: 39; Diaphorase act: 0.8

Results for COc1ccccc1N1CCN(C2CCN(C(=O)COc3ccccc3)CC2)CC1 ?
Diaph inh CS: 12; G6PDH counter: 1; L major viab: -4; WT yeast gro inh: -6; Diaphorase act: 0.9

Results for O=S(=O)(Nc1ccc(N2CCCCC2)cc1)c1ccc(F)c(F)c1 ?
Diaph inh CS: 34; G6PDH counter: 2; L major viab: 67*; WT yeast gro inh: -8; Diaphorase act: 0.7

Results for COC(=O)[C@@]1(Cc2ccccc2)[C@H]2c3cc(C(=O)N4CCCC4)n(Cc4ccsc4Br)c3C[C@H]2CN1C(=O)c1ccccc1 ?
Diaph inh CS: 32; G6PDH counter: 11; L major viab: 54*; WT yeast gro inh: 48; Diaphorase act: 0.7

What do the screens show for `CCCc1n(CC)c2ccccc2[n+]1CC(O)COC1CCCCC1` (configuration not stated)?
Diaph inh CS: 1; G6PDH counter: 0; L major viab: 97*; WT yeast gro inh: 3; Diaphorase act: 1

What do the screens show for `Cc1nc(NCc2cccnc2)c2c3c(sc2n1)CCCC3`?
Diaph inh CS: 8; G6PDH counter: 5; L major viab: 2; WT yeast gro inh: -7; Diaphorase act: 0.9

Results for COC(=O)C1CCN(c2ccc(C(N)=O)cc2[N+](=O)[O-])CC1 ?
Diaph inh CS: 8; G6PDH counter: -15; L major viab: -6; WT yeast gro inh: -7; Diaphorase act: 0.9

How did O=C(c1cc([N+](=O)[O-])ccc1N1CCOCC1)N1CCCC1 do in these assays?
Diaph inh CS: 3; G6PDH counter: 4; L major viab: -3; WT yeast gro inh: -7; Diaphorase act: 1

How did Cc1ccc(S(=O)(=O)NCCCN2CCOCC2)c(C)c1 do in these assays?
Diaph inh CS: 7; G6PDH counter: -2; L major viab: 52*; WT yeast gro inh: 1; Diaphorase act: 0.9

What do the screens show for `Cc1ccc2c(c1)Sc1ccccc1CC2=O`?
Diaph inh CS: 0; G6PDH counter: -4; L major viab: -1; WT yeast gro inh: 5; Diaphorase act: 1

How did Cc1ccc2nc(NC(=O)C3CCN(S(=O)(=O)c4cc([N+](=O)[O-])ccc4Cl)CC3)sc2c1 do in these assays?
Diaph inh CS: 27; G6PDH counter: -14; L major viab: 99*; WT yeast gro inh: 5; Diaphorase act: 0.7

Results for CCCCN(CCCC)c1cc(C)nc(-c2ccccc2O)n1 ?
Diaph inh CS: 11; G6PDH counter: 4; L major viab: -1; WT yeast gro inh: 41; Diaphorase act: 0.9

Results for CC12CCC(c3c(C(=O)O)nn(-c4ccc(F)cc4)c31)C2(C)C (configuration not stated) ?
Diaph inh CS: 15; G6PDH counter: 8; L major viab: -5; WT yeast gro inh: 59*; Diaphorase act: 0.8

Results for C(=N\N(Cc1ccccc1)c1ccccc1)/c1cccnc1 ?
Diaph inh CS: 18; G6PDH counter: -1; L major viab: 18; WT yeast gro inh: 74*; Diaphorase act: 0.8

How did COC(=O)c1ccc[n+](CC(=O)c2ccc(Br)cc2)c1 do in these assays?
Diaph inh CS: 17; G6PDH counter: 5; L major viab: 56*; WT yeast gro inh: 7; Diaphorase act: 0.8

Results for CCOC(=O)C1CCN(S(=O)(=O)c2ccc(C(C)(C)C)cc2)CC1 ?
Diaph inh CS: 13; G6PDH counter: 13; L major viab: -6; WT yeast gro inh: -3; Diaphorase act: 0.9

What do the screens show for `O=C(NNC(=O)c1cc([N+](=O)[O-])ccc1Cl)c1cccs1`?
Diaph inh CS: 15; G6PDH counter: -16; L major viab: -1; WT yeast gro inh: 15; Diaphorase act: 0.9

Results for O=S(=O)(Nc1nc2ccccc2[nH]1)c1ccc(Cl)cc1 ?
Diaph inh CS: 18; G6PDH counter: -1; L major viab: 57*; WT yeast gro inh: 16; Diaphorase act: 0.8

What do the screens show for `CC1CCN(C(=O)CSc2nnc(-c3cc4ccccc4cc3O)n2Cc2ccco2)CC1`?
Diaph inh CS: 31; G6PDH counter: 4; L major viab: -1; Diaphorase act: 0.7

How did COc1ccc(OC)c(NC(=O)c2ccc(CN(c3cc(Cl)ccc3C)S(=O)(=O)c3ccccc3)cc2)c1 do in these assays?
Diaph inh CS: 13; G6PDH counter: 5; L major viab: -1; WT yeast gro inh: 5; Diaphorase act: 0.9

What do the screens show for `CCOC(=O)C1CCN(C(=O)c2c(C)oc3c2C(=O)c2ccccc2C3=O)CC1`?
Diaph inh CS: 11; G6PDH counter: 60*; L major viab: 100*; WT yeast gro inh: -2; Diaphorase act: 0.9

Results for Nc1sc(-c2ccccc2)c(Cc2ccccc2)c1C(=O)O ?
Diaph inh CS: 13; G6PDH counter: 12; L major viab: -13; WT yeast gro inh: 24; Diaphorase act: 0.9

What do the screens show for `CCNC(=S)N(CCc1c(C)[nH]c2ccc(Cl)cc12)Cc1ccco1`?
Diaph inh CS: 22; G6PDH counter: 2; L major viab: 43; WT yeast gro inh: 78*; Diaphorase act: 0.8

How did Cn1c(=O)oc2cc(S(=O)(=O)NCCN3CCN(c4ccccc4)CC3)ccc21 do in these assays?
Diaph inh CS: 11; G6PDH counter: 4; L major viab: -7; WT yeast gro inh: -2; Diaphorase act: 0.9
